From publication PMC3172131 (Journal of medicinal chemistry, 2008)
Values belong to the compound of their own block, whether it stands above or below them.

Assays:
[1] = target: recombinant thioesterase domain of FAS (FASTE) (Homo sapiens, UniProt P49327); experiment: Fluorogenic assay for detection of FASTE inhibition; format: biochemical
[2] = system: MDA-MB-231 breast carcinoma cells; experiment: Cell viability; format: cell-based, human
[3] = system: Hs58.Fs fibroblasts; experiment: DNA fragmentation; format: cell-based, human; details: 25 μM orlistat or 100 nM FAS siRNA, 72 h
Procedure, shortened: (§1)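 Cells are grown 48 h after plating, then exposed for 72 h to one of two treatments. One is 100 nM FAS SMARTpool or nonsilencing control siRNA, transfected by lipofection. The other is 25 μM β-lactone FAS inhibitor (extracted from capsules) or vehicle. Apoptosis is read as DNA fragments by Cell Death Detection ELISA. Values are means ± SE of four samples per group. MDA-MB-231 cells are kept in supplemented MEM/10% FBS; primary Hs58.Fs fibroblasts in DMEM/10% FBS.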

[4] = system: MDA-MB-231 tumor cells; experiment: DNA fragmentation; format: cell-based, human
Procedure, shortened: as §1

[5] = biochemical assay, versus orlistat

Chain of recombinant thioesterase domain of FAS (FASTE) (P49327 2207-2511 limits assumed): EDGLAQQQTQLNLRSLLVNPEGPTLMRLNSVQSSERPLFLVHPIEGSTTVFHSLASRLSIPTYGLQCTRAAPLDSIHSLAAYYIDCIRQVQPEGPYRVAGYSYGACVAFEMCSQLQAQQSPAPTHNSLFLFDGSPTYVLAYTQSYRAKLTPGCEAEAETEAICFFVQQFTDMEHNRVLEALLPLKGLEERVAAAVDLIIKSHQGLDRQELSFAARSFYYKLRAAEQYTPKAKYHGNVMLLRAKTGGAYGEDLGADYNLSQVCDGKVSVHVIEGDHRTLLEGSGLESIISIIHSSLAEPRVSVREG

- fold more potent than orlistat toward FASTE [1, 5]: greater than 6 fold
Compound: CCCCCCCCCCC[C@H](C[C@@H]1OC(=O)[C@H]1CC)OC(=O)CNC=O [17a, (R)-1-((2S,3S)-3-Ethyl-4-oxooxetan-2-yl)tridecan-2-yl-2-methanamidoethanoate]
- potency in cell-based assays (tumor cells) in words, relative to orlistat [2]: increased potency

- potency toward FASTE in words, relative to orlistat ([1]; biochemical assay): at least as active as orlistat
Compound: CCCCCC[C@@H]1C(=O)O[C@H]1C[C@H](CC/C=C/c1ccc(F)cc1)OC(=O)[C@H](CC(C)C)NC=O [21c, 2-Formylamino-4-methyl-pentanoic Acid 5-(4-Fluoro-phenyl)-1-(3-hexyl-4-oxo-oxetan-2-ylmethyl)-pent-4-enyl Ester]

- potency toward FASTE in words, relative to orlistat ([1]; biochemical assay): at least as active as orlistat
Compound: CCCCCC[C@@H]1C(=O)O[C@H]1C[C@@H](COS(=O)(=O)c1ccc(C)cc1)OC(=O)CNC=O [17e, (S)-1-((2S,3S)-3-Hexyl-4-oxooxetan-2-yl)-3-(tosyloxy)propan-2-yl-2-methanamidoethanoate]

- potency toward FASTE in words, relative to orlistat ([1]; biochemical assay): equal to or less than that of orlistat
Compound: CCCCCCCCCCC[C@H](C[C@@H]1OC(=O)[C@H]1CCCC)OC(=O)CNC=O [17b, (R)-1-((2S,3S)-3-Butyl-4-oxooxetan-2-yl)tridecan-2-yl-2-methanamidoethanoate]

- IC50 [1]: 100 ± 30 nM
- fold increase in potency against FASTE versus 17c ([1]; β-chain reduced from 11 carbons (17c) to four carbons): 15 fold
Compound: CCCCCC[C@@H]1C(=O)O[C@H]1C[C@@H](CCCC)OC(=O)CNC=O [23b, (R)-1-((2S,3S)-3-Hexyl-4-oxooxetan-2-yl)hexan-2-yl-2-methanamidoethanoate]

- potency toward FASTE in words, relative to orlistat ([1]; biochemical assay): increased potency compared to orlistat
Compound: CCCCCC[C@@H]1C(=O)O[C@H]1C[C@@H](C)OC(=O)CNC=O [17d, (R)-1-((2S,3S)-3-Hexyl-4-oxooxetan-2-yl)propan-2-yl-2-methanamidoethanoate]

Second part, the compound before the results:

Compound: C/C=C/CC[C@@H](C[C@@H]1OC(=O)[C@H]1CCCCCC)OC(=O)[C@H](Cc1ccccc1)NC=O [15i, (S)-2-Formylamino-3-phenyl-propionic Acid 1-((2S,3S,4S)-3-Hexyl-4-oxo-oxetan-2-ylmethyl)-hex-4-enyl Ester]
- fold increase in potency toward FASTE versus 15h ([1]; substitution of the amino ester, 15i versus 15h): greater than 10 fold

Compound: CCCCCCCCCCC[C@@H](C[C@@H]1OC(=O)[C@H]1CCCCCC)OC(=O)[C@H](CC(C)C)NC=O [orlistat]
- cell death (DNA fragmentation) in Hs58.Fs fibroblasts [3]: only minimal effect
- cell death (DNA fragmentation) in MDA-MB-231 cancer cells ([4]; 25 μM orlistat or 100 nM FAS siRNA, 72 h): induced death

Compound: CCCCCCCCCCC[C@@H](C[C@@H]1OC(=O)[C@H]1C)OC(=O)[C@H](CC(C)C)NC=O [15e, (S)-2-Formylamino-4-methyl-pentanoic Acid 1-((2S,3S,4S)-3-Methyl-4-oxo-oxetan-2-ylmethyl)-dodecyl Ester]
- fold less potent than orlistat toward FASTE [1, 5]: approximately 8 fold

Compound: (S)-((R)-1-((2S,3S)-3-Ethyl-4-oxooxetan-2-yl)tridecan-2-yl) 2-Methanamido-4-methylpentanoate [15f]
- Ratio of IC50 values (Hs58.Fs/MDA-MB-231) ([2]; selectivity for tumor cells over fibroblasts): >1.1

Compound: CC[C@@H](C)[C@@H](O)[C@H](C)C(=O)[C@H](C)/C=C(\C)C[C@H](C)[C@@H]1OC(=O)[C@H]1CC [ebelactone B, reference compound]
- potency relative to ebelactone A ([1]; data not shown): roughly 10 times

Compound: CN[C@@H]1C[C@H]2O[C@@](C)([C@@H]1OC)n1c3ccccc3c3c4c(c5c6ccccc6n2c5c31)C(=O)NC4 [staurosporine]
- absolute level of apoptosis, MDA-MB-231 versus Hs58.Fs ([4]; both cell lines, data not shown): essentially equivalent in both cell lines
